According to publication PMC11489560 (Molecular Therapy, 2024):

Tests used:
[1] = tested on: hippocampal slices; assay: Effect of BDNF on LTP in hippocampal slices; set-up: species or system rat; details: control conditions (vehicle-exposed slices); BDNF 30 ng/mL
In short: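 Acute hippocampal slices from male Wistar rats (7-10 weeks) recovered at least 60 min in gassed aCSF at 22°C-24°C, then exposed 3 h at room temperature to vehicle (PBS, pH 7.4). BDNF was tested in separate slices from the same rats. LTP magnitude was the normalized change in mean fEPSP slope 50-60 min post-induction versus the 10 min before induction.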

[2] = tested on: hippocampal synaptosomes; assay: [3H]Glutamate release from hippocampal synaptosomes, effect of BDNF; set-up: species or system rat; details: control conditions; BDNF 30 ng/mL
In short: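 Hippocampal slices from male Wistar rats (7-10 weeks) were exposed 3 h to vehicle (PBS), then synaptosomes were isolated via 45% Percoll in KHR. Synaptosomes (1-2 mg/mL protein) equilibrated 5 min at 37°C in oxygenated aCSF and were loaded with [3H]glutamate, then given two K+ depolarizations. Release was expressed as % of total radioactivity per time point, and internal control curves from the same batch were subtracted. The BDNF effect was the integrated S2 peak area above basal tritium release.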

B1: brain-derived neurotrophic factor (protein, UniProt P23560 19-247, looked up)
Neurotrophic factor BDNF …: APMKEANIRGQGGLAYPGVRTHGTLESVNGPKAGSRGLTSLADTFEHVIEELLDEDQKVRPNEENNKDADLYTSRVMLSSQVPLEPPLLFLLEEYKNYLDAANMSMRVRRHSDPARRGELSVCDSISEWVTAADKKTAVDMSGGTVTVLEKVPVSKGQLKQYFYETKCNPMGYTKEGCRGIDKRHWNSQCRTTQSYVRALTMDSKKRIGWRFIRIDTSCVCTLTIKRGR
- LTP magnitude [1]: potentiated
- K+-evoked glutamate release [2]: potentiated
